Screening results deposited in PubChem by The Scripps Research Institute Molecular Screening Center.
This is a sample that favours compounds with a hit; in the whole collection about 1.9% have one here.
LEDGF integ inh: blocks HIV-1 LEDGF/p75-dependent DNA integration. inhibition, % at 3.7 µM. AID 743269. 370,000 tested, 0.64% active. TR-FRET IN-LEDGF/p75 DNA integration, Eu/Cy5;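 active = inhibition above the screen-wide mean plus 3 SD, cut at about 13% in these data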;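 note: signal is the Cy5 over europium emission ratio at 671 and 618 nm; 0% = plate median of compound wells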
Rin1 Abl inh: inhibitors of human Rin1-Abl protein interaction; P00519+Q13671; TR-FRET Rin1/Abl binding, biochemical; inhibition, % at 7.35 µM; 360,000 tested, 0.4% active; AID 588664; in the data active = inhibition above about 5%, passing the limit was not always enough
TDP2 absorb: TDP2 (human) inhibition, absorbance primary screen; O95551; recombinant TDP2, T5PNP hydrolysis, p-nitrophenol absorbance 415 nm; inhibition, % at 12.8 µM; 370,000 tested, 0.34% active;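 active = inhibition above the mean of all tested compounds plus 3 SD, set per campaign, cut at about 25% in these data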;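 note: 0% = DMSO with enzyme and 100% = buffer with substrate but no TDP2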
Target sequence (O95551 whole entry, looked up): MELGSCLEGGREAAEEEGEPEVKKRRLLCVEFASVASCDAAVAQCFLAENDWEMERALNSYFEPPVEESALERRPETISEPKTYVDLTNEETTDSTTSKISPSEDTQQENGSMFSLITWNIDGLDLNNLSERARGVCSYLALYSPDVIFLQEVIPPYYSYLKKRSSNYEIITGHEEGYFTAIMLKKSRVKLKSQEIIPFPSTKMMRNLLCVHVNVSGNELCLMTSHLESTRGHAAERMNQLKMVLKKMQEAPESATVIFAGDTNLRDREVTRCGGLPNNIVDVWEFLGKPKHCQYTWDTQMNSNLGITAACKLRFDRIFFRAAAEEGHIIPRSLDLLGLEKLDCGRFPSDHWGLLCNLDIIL
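Material: recombinant human TDP2; quantity: TDP2 enzyme at 120 nM final; medium: Tris-HCl pH 7.5 with MgCl2; compound: single concentration, 12.8 µM nominal, with 1% DMSO; incubation: 2 h enzyme incubation at 37 °C; signal: epi absorbance; measure: percent inhibition; benchmarks: high control without enzyme, low control DMSO plus TDP2; repeats: singlicate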
MBD2 inh: inhibitors of human MBD2 binding to methylated oligonucleotide; inhibition, % at 4.4 µM; AID 686964; Q9UBB5; 370,000 tested, 0.31% active; TR-FRET; in the data active = inhibition above about 13%
UHRF1 binding: human UHRF1 methylated DNA binding inhibitors. 370,000 tested, 0.75% active. UHRF1 binding to methylated oligo, TR-FRET. AID 687016. inhibition, % at 4.4 µM. Q96T88; in the data active = inhibition above about 21%;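 note: UHRF1 SRA domain binding a hemimethylated CpG hairpin DNA probe; 0% = median of test compound wells and 100% = reference inhibitor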
Rin1 Abl conf: Rin1-Abl interaction inhibition confirmation; shares compounds with Rin1 Abl inh; TR-FRET Rin1-Abl binding, purified proteins; inhibition, % at 7.35 µM; 1,300 tested, 49% active; AID 602124
GFP quencher: quenches GFP fluorescence, counter-screen for Rin1-Abl inhibitors; shares compounds with Rin1 Abl inh; inhibitors/quenchers counterscreen; inhibition, % at 6.75 µM; 1,300 tested, 8.5% active;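 note: ABL1-eGFP fusion protein alone without its partner RIN1-SBP; 0% = protein with vehicle and 100% = wells lacking protein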
Starred values were filed as active, the others as inactive; . = no result shown. Cut-off read from the data, not from the text of the source, unless noted: active = inhibition above about 6.5%; inactive = the rest.

SMILES	LEDGF integ inh	Rin1 Abl inh	TDP2 absorb	MBD2 inh	UHRF1 binding	Rin1 Abl conf	GFP quencher
COc1cccc(Cn2nnc(C(=O)NCc3ccc4c(c3)OCO4)c2N)c1	-1	9.1*	3	6	1	7.3*	-1
Oc1ccc(-c2csc(Nc3ccccn3)n2)cc1O	0	2	-4	-8	-3	.	.
Cc1c(C(=O)Nc2cccc(Cl)c2)c2ccccn2c1CCc1ccncc1	0	-4	1	0	-1	.	.
CC1CN(S(=O)(=O)c2ccc(C(=O)Nc3nccs3)cc2)CC(C)O1 (configuration not stated)	5	4	8	-3	0	.	.
CN(C)c1ccc(C=c2c3ccccc3n3c2cc(-c2ccc(Cl)cc2)[n+]3C)cc1	4	-4	12	5	19	.	.
COc1cccc(NC(=O)NC2(C(F)(F)F)Oc3ccccc3O2)c1	-4	4	-2	3	-2	.	.
CCC(=O)N/N=C/c1ccc(-c2ccc([N+](=O)[O-])cc2)o1	1	0	7	-4	-6	.	.
CSc1nc2sc3c(c2c(=O)[nH]1)CCC3	-1	5.8*	2	-3	-2	-3	-1
CCN(CC)S(=O)(=O)c1cccc(C(=O)N/N=C/c2ccc(O)c(O)c2O)c1	3	18*	-6	3	-8	15*	11*
CCOC(=O)CC[C@H]1CC[C@]2(CCCN(S(=O)(=O)c3ccccc3)C2)O1	-1	.	1	-2	1	.	.
COc1ccc(C(C)=O)c2c(O)cccc12	3	2	3	0	7	.	.
Cc1ccc(S(=O)(=O)NN2C(=O)c3ccccc3NC2c2ccccc2F)cc1 (configuration not stated)	1	13*	12	-7	1	-2	-5
O=C1N(c2ccc(Cl)cc2)C(c2ccccc2)N2CCCN12 (configuration not stated)	0	8.3*	9	0	0	12*	0
CCCCCCCCN1C(=O)[C@@H](CC(=O)NCCC(C)C)C[C@@]2(C(=O)OC)C1=C[C@H](C(C)C)O[C@@H]2C1CC1	5	.	-3	-7	-3	.	.
O=C(Cn1cc(COc2ccccc2[N+](=O)[O-])nn1)c1ccc(O)cc1	-1	7.7*	3	-3	1	-1	2
COc1ccc(S[C@]2(C(=O)N3CCOCC3)CC(=O)N(C(=O)c3ccccc3)[C@@H]2c2ccc(OC)cc2)cc1	-2	.	-2	-3	4	.	.
CSc1nnc2c(n1)C[C@H](c1ccccc1)[C@@H](C)[C@@H](C(=O)N1CCCC1)C2	-1	.	4	2	-3	.	.
O=C(Nc1c(-c2ccccc2)nc2ncccn12)c1ccc(F)cc1	-1	.	-5	-2	2	.	.
O=C(NC1CCCCN(Cc2cccc(Cl)c2)C1=O)c1ccc(COc2ccccc2)cc1 (configuration not stated)	-2	.	1	-3	1	.	.
Cc1[nH][nH]c(=O)c1C(c1c(C)[nH][nH]c1=O)c1cn(Cc2cccc3ccccc23)c2ccccc12	12	19*	60*	-5	10	6.5*	3
CCCCN1CC(=O)N2[C@H](C[C@@]3(C)c4ccccc4N(S(=O)(=O)c4ccccc4)[C@@H]23)C1=O	-3	.	5	-2	6	.	.
CCCC/C=C1/C(c2ccccc2)N(Cc2ccc(OC)cc2OC)C2=NC(c3ccccc3)CC(=O)N21 (configuration not stated)	-4	.	14	3	1	.	.
O=C(Nn1cnc2ccccc2c1=O)c1ccc(Br)cc1	-1	13*	9	0	1	-1	-1
O=C(Nc1ccn(CCCN2CCN(c3ccccc3)CC2)c(=O)n1)OCc1ccccc1	1	3	-5	1	-2	.	.
Cc1ccc(C(=O)NCc2ccncc2)cc1S(=O)(=O)Nc1cccc(C)c1C	0	15*	-13	-2	-1	-1	-3
CCCCn1c(SCC2CCCO2)nc2cc(S(N)(=O)=O)ccc21 (configuration not stated)	-3	5.9*	-7	4	-1	0	-1
